# According to PMC5616206 (Toxicology Reports, 2016):
# Entries after “also recorded” stand apart in the source; their conditions may differ. Like-named read-outs stand apart in the source and are kept apart here.
# What was measured:
# [1] = In vitro metabolism by rat liver microsomes; type: in vitro ADME, Sprague-Dawley rat; conditions: S9229 incubation, relative to S9229 at time = 0
# [2] = In vitro metabolism by human liver microsomes; type: in vitro ADME; conditions: S9229 incubation, relative to S9229 at time = 0
# [3] = Pharmacokinetics of S9229 in rats, single iv or oral dose; type: in vivo, Sprague-Dawley rats; conditions: for AUC(0-t) / Cmax / Tmax / Vd / clearance / half-life / bioavailability: Sprague-Dawley, rat, plasma; for AUC0-24hr Ratio / Cmax Ratio: vs 10 mg/kg dose
# Outline: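 Sprague-Dawley rats, 4/sex, received a 1 mg/kg bw IV bolus in 1% ethanol in saline, with tail-vein sampling from 2 min to 8 h. Oral groups (3/sex/group) were gavaged once with 10, 30 or 100 mg/kg bw in 1% methylcellulose and sampled from 15 min to 24 h. Plasma was assayed for parent and metabolites.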
# [4] = In vivo metabolism of S9229 in rats; parameters: species or system Sprague-Dawley rats; conditions: rat plasma, 1 h time point, 100 mg/kg bw oral
# [5] = tested on: S. typhimurium strains TA98, TA100, TA1535, TA1537 and E. coli strain WP2 uvrA; experiment: Bacterial reverse mutation test; type: cell-based; conditions: 50–5000 μg/plate, plate incorporation, ±S9
# Outline: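 The assay followed OECD Guideline 471 and used S. typhimurium TA98, TA100, TA1535 and TA1537 and E. coli WP2 uvrA. It was run with and without S9 from livers of Aroclor 1254-treated Sprague-Dawley rats. One compound was tested at 21–5000 μg/plate by plate incorporation and pre-incubation. The other was tested at 50–5000 μg/plate in an initial toxicity-mutation test and a confirmatory mutation test.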
# [6] = tested on: Male and Female Hsd:ICR (CD-1) mice, bone marrow PCEs; experiment: In vivo micronucleus assay in mice, S9229
# Outline: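 Hsd:ICR (CD-1) mice were gavaged once with the test compound suspended in 1% methylcellulose (20 mL/kg) in both the range-finding and definitive phases. The definitive phase used 0, 500, 624, 1352 and 2000 mg/kg bw, 5/sex/group, with bone marrow sampled at 24 h. Additional vehicle, 1352 and 2000 groups were sampled at 48 h. Femoral marrow smears were stained with acridine orange and scored for mnPCEs and PCE/TE ratio. Cyclophosphamide 50 mg/kg was the positive control.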
# [7] = tested on: Primary human lymphocytes; conditions: for dose with substantial toxicity (at least 50% reduction in mitotic index): preliminary toxicity test
# [8] = oral gavage 10 mg/kg bw, female
# [9] = oral gavage 30 mg/kg bw, female
# [10] = oral gavage 100 mg/kg bw, female
structure (smiles),measurement,setting,value
"COC[C@@H](CC(C)C)NC(=O)c1ccc(C)c(C)c1 [S9229, (R)-N-(1-methoxy-4-methylpentan-2-yl)-3,4-dimethylbenzamide]",% MS (EIC) Peak Area,[1]; 10 min,36.4%
same,% MS (EIC) Peak Area,[1]; 20 min,1.93%
same,% MS (EIC) Peak Area,[2]; 10 min,86.9%
same,% MS (EIC) Peak Area,[2]; 20 min,70.6%
same,% MS (EIC) Peak Area,[2]; 60 min,~22.6%
same,AUC(0-t),"[3]; female, iv, 1 mg/kg",1.73 ± 0.376 µg·h/mL
same,Cmax,"[3]; female, iv, 1 mg/kg",3.94 ± 1.07 µg/mL
same,Tmax,"[3]; female, iv, 1 mg/kg",1.8 min
same,Vd,"[3]; female, iv, 1 mg/kg",2.82 L/kg
same,clearance,"[3]; female, iv, 1 mg/kg",0.474 L/h/kg
same,half-life,"[3]; female, iv, 1 mg/kg",260 ± 99 min
same,bioavailability,"[3]; female, po",0.09 to 0.1%
same,AUC(0-t),"[3]; female, po, 10 mg/kg",0.0152 ± 0.0112 µg·h/mL
same,Cmax,"[3]; female, po, 10 mg/kg",0.0105 ± 0.0139 µg/mL
same,Tmax,"[3]; female, po, 10 mg/kg",15 min
same,bioavailability,"[3]; female, po, 10 mg/kg",0.09%
same,half-life,"[3]; female, po, 10 mg/kg",57.6 ± 18 min
same,AUC(0-t),"[3]; female, po, 30 mg/kg",0.0495 ± 0.0317 µg·h/mL
same,Cmax,"[3]; female, po, 30 mg/kg",0.0554 ± 0.0439 µg/mL
same,Tmax,"[3]; female, po, 30 mg/kg",15 min
same,bioavailability,"[3]; female, po, 30 mg/kg",0.1%
same,half-life,"[3]; female, po, 30 mg/kg",109 ± 127 min
same,AUC(0-t),"[3]; female, po, 100 mg/kg",0.175 ± 0.169 µg·h/mL
same,Cmax,"[3]; female, po, 100 mg/kg",0.102 ± 0.124 µg/mL
same,Tmax,"[3]; female, po, 100 mg/kg",100 min
same,bioavailability,"[3]; female, po, 100 mg/kg",0.1%
same,half-life,"[3]; female, po, 100 mg/kg",61.8 ± 19.2 min
same,ratio of female/male AUC0-24hr,[3]; iv 1 mg/kg,1.02
same,ratio of female/male Cmax,[3]; iv 1 mg/kg,1.08
same,CL as % of hepatic blood flow,"[3]; iv, females",14.4%
same,CL as % of hepatic blood flow,"[3]; iv, males",13.9%
same,AUC(0-t),"[3]; male, iv, 1 mg/kg",1.69 ± 0.416 µg·h/mL
same,Cmax,"[3]; male, iv, 1 mg/kg",3.65 ± 1.18 µg/mL
same,Tmax,"[3]; male, iv, 1 mg/kg",1.8 min
same,Vd,"[3]; male, iv, 1 mg/kg",3.47 L/kg
same,clearance,"[3]; male, iv, 1 mg/kg",0.459 L/h/kg
same,half-life,"[3]; male, iv, 1 mg/kg",323 ± 130 min
same,bioavailability,"[3]; male, po",0.04 to 0.1%
same,AUC(0-t),"[3]; male, po, 10 mg/kg",0.0113 ± 0.01 µg·h/mL
same,Cmax,"[3]; male, po, 10 mg/kg",0.0194 ± 0.024 µg/mL
same,Tmax,"[3]; male, po, 10 mg/kg",15 min
same,bioavailability,"[3]; male, po, 10 mg/kg",0.07%
same,half-life,"[3]; male, po, 10 mg/kg",82.8 ± 76.8 min
same,AUC(0-t),"[3]; male, po, 30 mg/kg",0.0206 ± 0.0037 µg·h/mL
same,Cmax,"[3]; male, po, 30 mg/kg",0.0119 ± 0.0006 µg/mL
same,Tmax,"[3]; male, po, 30 mg/kg",15 min
same,bioavailability,"[3]; male, po, 30 mg/kg",0.04%
same,half-life,"[3]; male, po, 30 mg/kg",107 ± 41.4 min
same,AUC(0-t),"[3]; male, po, 100 mg/kg",0.175 ± 0.0578 µg·h/mL
same,Cmax,"[3]; male, po, 100 mg/kg",0.0523 ± 0.012 µg/mL
same,Tmax,"[3]; male, po, 100 mg/kg",49.8 min
same,bioavailability,"[3]; male, po, 100 mg/kg",0.1%
same,half-life,"[3]; male, po, 100 mg/kg",134 ± 65.4 min
same,AUC0-24hr Ratio,[3]; [8],1
same,Cmax Ratio,[3]; [8],1
same,AUC0-24hr Ratio,"[3]; oral gavage 10 mg/kg bw, male",1
same,Cmax Ratio,"[3]; oral gavage 10 mg/kg bw, male",1
same,AUC0-24hr Ratio,[3]; [9],3.26
same,Cmax Ratio,[3]; [9],5.28
same,AUC0-24hr Ratio,"[3]; oral gavage 30 mg/kg bw, male",1.82
same,Cmax Ratio,"[3]; oral gavage 30 mg/kg bw, male",0.61
same,AUC0-24hr Ratio,[3]; [10],11.5
same,Cmax Ratio,[3]; [10],9.68
same,AUC0-24hr Ratio,"[3]; oral gavage 100 mg/kg bw, male",15.5
same,Cmax Ratio,"[3]; oral gavage 100 mg/kg bw, male",2.70
same,parent compound as % of the total peak area,[4],less than 1%
same,"Reverse mutation (in vitro), Result",[5],not mutagenic; also recorded: Negative
same,"Micronucleus formation (in vivo), Result","[6]; 500, 624, 1352, 2000 mg/kg bw (oral)",neither clastogenic nor aneugenic; also recorded: Negative
same,well tolerated highest dose tested,"[6]; preliminary dose range finding, oral, male and female mice",2000 mg/kg bw
same,dose levels with visible precipitate in treatment medium,[7]; beginning of the treatment period,≥ 322 µg/mL
same,dose with substantial toxicity (at least 50% reduction in mitotic index),[7]; non-activated 20-h exposure,≥ 263 µg/mL
same,dose with substantial toxicity (at least 50% reduction in mitotic index),[7]; non-activated and S9-activated 4-h exposure,≥ 789 µg/mL
